Experimental data published in article PMC10125337 (ACS Bio & Med Chem Au, 2023).
Where a SMILES comes first, the peptide text is derived from it. Where no end group is shown, it is not given here. [ ]: non-standard residue; d: D form.

B1: NT-02 (peptide)
peptide: [dK][dL][dL][dF][dF][dA]-NH2
modifications: N-terminus assumed
SMILES: CC(C)C[C@@H](NC(=O)[C@H](N)CCCCN)C(=O)N[C@H](CC(C)C)C(=O)N[C@H](Cc1ccccc1)C(=O)N[C@H](Cc1ccccc1)C(=O)N[C@H](C)C(N)=O
B2: NT-13 (peptide)
peptide: [dL][dP][dF][dF][dA][dE]-NH2
modifications: N-terminus assumed
SMILES: CC(C)C[C@@H](N)C(=O)N1CCC[C@@H]1C(=O)N[C@H](Cc1ccccc1)C(=O)N[C@H](Cc1ccccc1)C(=O)N[C@H](C)C(=O)N[C@H](CCC(=O)O)C(N)=O
B3: NT-03 (peptide)
peptide: [dK][dL][dL][dF][dF]-NH2
modifications: N-terminus assumed
SMILES: CC(C)C[C@@H](NC(=O)[C@H](N)CCCCN)C(=O)N[C@H](CC(C)C)C(=O)N[C@H](Cc1ccccc1)C(=O)N[C@H](Cc1ccccc1)C(N)=O

What was measured:
[1] = system: Aβ42-induced apoptosis in PC-12-derived neurons; assay: Apoptosis assay; type: cell-based, rat; settings: Aβ42 10 µM + NT peptide 10 µM, 24 h, n = 3
Aβ42 peptide [2] = molecular target: T1, Aβ42 peptide (Homo sapiens, UniProt P05067); assay: HR-TEM of fibril formation; settings: for Aβ42 fibril structure after coincubation (HR-TEM): Aβ42 coincubated with peptide at 37 °C for 7 days; for fibril formation of the peptide incubated alone (HR-TEM): 7 days, 37 °C
Serum stability = type: in vitro ADME; settings: human, 50% human serum
Method in brief: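 Test peptide at 150 μM final in 50% human serum, 37 °C. Aliquots were taken at 0, 6, 12, 24, 48 and 72 h and mixed 1:1 with acetonitrile to precipitate serum proteins. Samples were held 30 min at 4 °C, then centrifuged at 10,000 rpm for 30 min at 4 °C. The supernatant was analysed by RP-HPLC for percentage of intact peptide. Compound-free serum served as blank.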

Aβ42 peptide [3] = molecular target: T1, Aβ42 peptide; assay: FTIR spectroscopy of β-sheet content; settings: Aβ42 20 µM + peptide 20 µM, PBS pH 7.4, 37 °C, 7 days; β-sheet 1610–1640, α-helix 1640–1660 cm^–1
Aβ42 peptide [4] = molecular target: T1, Aβ42 peptide; assay: ThT fluorescence assay of Aβ42 aggregation inhibition; type: biochemical; settings: 72 h, 37 °C; for inhibition of Aβ42 aggregation (ThT assay): peptide 5 µM + Aβ42 5 µM; for inhibition of Aβ42 peptide aggregation (ThT assay): peptide 160 µM + Aβ42 5 µM
MTT cell viability = type: cell-based; settings: rat, NGF-differentiated PC-12-derived neurons
Method in brief: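 PC-12 cells seeded at 1×10^4/well and grown 24 h at 37 °C, 5% CO2. At 50–60% confluence they were differentiated with 100 ng/mL NGF in DMEM with reduced horse serum. Test peptide (5–160 μM) was added for 24 h. MTT (5 mg/mL in PBS) was added for 4 h at 37 °C, and formazan was dissolved in DMSO/methanol 1:1. A570 was read; viability = (treated − blank)/(control − blank) × 100.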

[5] = molecular target: amyloid beta (1–42) peptide (human); assay: ITC
Sequence of amyloid beta (1–42) peptide (human) (P05067 672-713): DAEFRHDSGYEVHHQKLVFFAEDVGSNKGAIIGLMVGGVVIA

T1 sequence (P05067 672-713): as above

Molecule | apoptotic cells (PI fluorescence intensity) [1] | Aβ42 fibril structure after coincubation (HR-TEM) (Aβ42 peptide [2]) | fibril formation of the peptide incubated alone (HR-TEM) (Aβ42 peptide [2]) | remaining at 72 h, 150 μM (Serum stability) | inhibition of Aβ42 aggregation (ThT assay) (Aβ42 peptide [4]) | inhibition of Aβ42 peptide aggregation (ThT assay) (Aβ42 peptide [4]) | viability at 24 h, 160 µM (MTT cell viability) | Ka [5] | also measured
CC(C)C[C@@H](NC(=O)[C@H](N)CCCCN)C(=O)N[C@H](CC(C)C)C(=O)N[C@H](Cc1ccccc1)C(=O)N[C@H](Cc1ccccc1)C(=O)N[C@H](C)C(N)=O [NT-02] (H-[dK][dL][dL][dF][dF][dA]-NH2) | 2.84 fold | Absence of the fibril structure | no fibril formation was observed | 95.5% | 57.61% | about 78.96% | – | – | FTIR C=O amide peak of Aβ42 treated with peptide (Aβ42 peptide [3]): 1642.76 cm^–1
CC(C)C[C@@H](NC(=O)[C@H](N)CCCCN)C(=O)N[C@H](CC(C)C)C(=O)N[C@H](Cc1ccccc1)C(=O)N[C@H](Cc1ccccc1)C(N)=O [NT-03] (H-[dK][dL][dL][dF][dF]-NH2) | 6.21 fold | Absence of the fibril structure | no fibril formation was observed | 91.6% | 54.26% | ~80.63% | – | – | –
CC(C)C[C@@H](N)C(=O)N[C@H](CC(C)C)C(=O)N[C@H](Cc1ccccc1)C(=O)N[C@H](Cc1ccccc1)C(=O)N[C@H](C)C(N)=O [NT-06] (H-[dL][dL][dF][dF][dA]-NH2) | – | – | – | – | – | – | 71.7% | – | –
CC(C)C[C@@H](N)C(=O)N[C@H](CC(C)C)C(=O)N[C@H](Cc1ccccc1)C(=O)N[C@H](Cc1ccccc1)C(N)=O [NT-07] (H-[dL][dL][dF][dF]-NH2) | – | – | – | – | – | – | 42.5% | – | –
CC(C)C[C@@H](N)C(=O)N[C@H](Cc1ccccc1)C(=O)N[C@H](Cc1ccccc1)C(=O)N[C@H](C)C(=O)N[C@H](CCC(=O)O)C(N)=O [NT-08] (H-[dL][dF][dF][dA][dE]-NH2) | – | – | – | – | – | – | 50.1% | – | –
CC(C)C[C@@H](N)C(=O)N1CCC[C@@H]1C(=O)N[C@H](Cc1ccccc1)C(=O)N[C@H](Cc1ccccc1)C(=O)N[C@H](C)C(=O)N[C@H](CCC(=O)O)C(N)=O [NT-13] (H-[dL][dP][dF][dF][dA][dE]-NH2) | 4.13 fold | Absence of the fibril structure | no fibril formation was observed | 90.4% | 48.41% | ~79.88% | – | – | FTIR C=O amide peak of Aβ42 treated with peptide (Aβ42 peptide [3]): 1645.94 cm^–1
CC(C)C[C@@H](NC(=O)[C@H](N)CCCCN)C(=O)N[C@@H](C(=O)N[C@H](Cc1ccccc1)C(=O)N[C@H](Cc1ccccc1)C(N)=O)C(C)C [NT-15, reference compound] | – | – | – | – | 41.87% | – | – | – | –
B1 | – | – | – | – | – | – | – | 2.25e+06 M⁻¹ | –
B2 | – | – | – | – | – | – | – | 142000 M⁻¹ | –
B3 | – | – | – | – | – | – | – | 3.47e+06 M⁻¹ | –
